Shown are actives, neighbours in structure and some others; about 2.6% of the full set was active somewhere.
PolyA inhibitor: blocks polyadenylation in yeast reporter cells. S. cerevisiae SKY197-pL101 polyadenylation reporter, beta-gal luminescence; efflux-impaired pdr1/pdr3 knockout yeast; score 100 = 6 SD above DMSO. activity score, % at 12 µM. 0.02% of 300,000 active;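 active = lowest replicate activity score at least 50, where 100 means six control SD above control mean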;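 also: yeast exposed to compound for 9 h at 30 °C; higher score means more reporter readthrough which indicates perturbed polyadenylation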
AHR activator: human AHR activation | P35869 | AHR-responsive luciferase reporter cells, luminescence | activation, % at 5 µM | 2.5% of 320,000 active; in the data active = activation above about 47%;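 also: 0% = vehicle wells and 100% = reference agonist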
procasp7 counter: activates human procaspase-7, counter-screen for procaspase-3 activators; P55210; recombinant procaspase-7, Ac-DEVD-pNA absorbance 405 nm; D23A/D198A/D206A triple mutant, cannot self-cleave; scale: DMSO 0, 5 µM enzyme 100; activation, % at 8.5 µM; 0.093% of 330,000 active; AID 463210;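 active = percent activation above the screen-wide mean plus 3 SD, cut at about 25% in these data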
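Assay system: Uncleavable procaspase-7 mutant enzyme / Input: 2 µM procaspase-7 mutant as dispensed / Dosing: single nominal 8.5 µM compound dose, 0.8% DMSO final / Timing: 1 h enzyme–compound preincubation and 2 h substrate reaction, both 25 °C / Detection: p-Nitroaniline absorbance at 405 nm, read at 0 and 120 min / Replication: singlicate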
proCasp3 act: procaspase-3 (human) activation; AID 463141; activation, % at 8.5 µM; 0.11% of 330,000 active; recombinant procaspase-3 D3A, Ac-DEVD-pNA absorbance 405 nm; P42574;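 active = activation above the mean of all tested compounds plus 3 SD, cut at about 21% in these data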;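 also: 0% = DMSO alone and 100% = DMSO wells spiked with extra 5 µM PC-3 D3A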
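Evaluation: percent activation relative to control range; Material: Procaspase-3 D3A mutant, all three cleavage aspartates alanine; Compound: single dose, 8.5 µM nominal compound, 0.8% DMSO; Replication: one well per compound; Signal: absorbance at 405 nm, 0 and 120 min; Schedule: 1 h preincubation plus 2 h reaction at 25 °C.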
AHR act cf: confirmation of human aryl hydrocarbon receptor activators. shares compounds with AHR activator. human cells, AHR-responsive luciferase reporter, luminescence. activation, % at 9 µM. 87% of 2,300 active. AID 2845; in the data active = activation above about 49%;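 also: HepG2 hepatoma cells carrying a DRE-driven firefly luciferase reporter; 0% = vehicle wells and 100% = reference agonist wells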
PXR counter: counter-screen for AHR activators: human PXR activators. shares compounds with AHR activator. cell-based PXR reporter, luciferase luminescence. activation, % at 11.6 µM. 88% of 2,300 active; in the data active = activation above about 11%;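 also: human hepatoma DPX-2 cells expressing full-length human PXR; 0% = DMSO and 100% = reference agonist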
Target sequence (O75469 whole entry, looked up): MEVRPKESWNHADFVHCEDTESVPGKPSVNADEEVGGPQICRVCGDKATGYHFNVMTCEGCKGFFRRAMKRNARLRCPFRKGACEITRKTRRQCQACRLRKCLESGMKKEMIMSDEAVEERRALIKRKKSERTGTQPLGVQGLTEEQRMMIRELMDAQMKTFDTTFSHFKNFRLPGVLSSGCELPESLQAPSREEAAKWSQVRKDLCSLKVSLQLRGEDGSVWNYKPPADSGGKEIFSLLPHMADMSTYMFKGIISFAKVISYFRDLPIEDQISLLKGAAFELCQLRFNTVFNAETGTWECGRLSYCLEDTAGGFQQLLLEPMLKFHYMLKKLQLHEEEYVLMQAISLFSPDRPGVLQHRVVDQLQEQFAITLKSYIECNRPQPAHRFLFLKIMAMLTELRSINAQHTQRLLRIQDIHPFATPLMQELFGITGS
Starred values were filed as active, the others as inactive; nt = no result given.

SMILES	PolyA inhibitor	AHR activator	procasp7 counter	proCasp3 act	others
CCSC(=O)N1CCCCCC1	nt	-1	8	0
COC(=O)C1=C(c2ccc(C(C)=O)cc2)C[C@@H]2CC[C@H]1N2C(=O)N1CCC(O)(c2ccc(Cl)cc2)CC1	nt	-1	3	4
O=C1CN=C(c2ccc(Br)cc2)c2oc3ccccc3c2N1	2	82*	-3	2	AHR act cf=108*;PXR counter=29*
COCC(C)OC(=O)c1c(N)n(Cc2ccco2)c2nc3ccccc3nc12 (centres undefined)	-5	63*	-9	-12
O=c1c2ccccc2nc(-c2cccs2)n1-c1ccccc1	-9	4	1	4
CCOC(=O)c1c(C)n(Cc2ccccc2)c2ccc(OCC(O)Cn3nc(C)cc3C)cc12 (centres undefined)	nt	55*	4	2
Cc1nc2cc([N+](=O)[O-])ccc2c(=O)n1-c1ccc(Br)cc1	-19	87*	3	9	AHR act cf=34;PXR counter=11*
NC(N)=N/N=C/c1cn(-c2ccccc2)nc1-c1cccs1	0	50*	4	-2
C[C@]12CC[C@@H](O)CC1=CCC1C2CC[C@@]2(C)C1C[C@@H](F)[C@@H]2O (some centres undefined)	nt	-2	12	13
C#CCOC(=O)C1=CCCN(C)C1	nt	0	0	6
C[C@]12C[C@@H](O)[C@H](O)CC1=CCC1C2CC[C@@]2(C)C1CC[C@@H]2O (some centres undefined)	nt	0	-10	11
CCC(=NCc1ccc2c(c1)OCO2)c1c(O)n(C)c(=O)n(C)c1=O	-5	27	5	12
COC(=O)C1=C(c2ccc(Cl)c(C(F)(F)F)c2)C[C@@H]2CC[C@H]1N2C(=O)NCCOc1ccccc1Cl	nt	-1	-9	3
Cc1cc(/C=C2\C(=O)NC(=O)N(c3ccc(Br)cc3)C2=O)c(C)n1C	1	64*	-1	-12
O=P(Nc1c(Cl)cccc1Cl)(c1ccccc1)c1nc2c(s1)CCCC2 (centres undefined)	-7	-1	1	-1
N=C1c2ccccc2CN1NC(=O)c1ccco1	nt	2	10	3
Nc1ccc(N=Nc2ccccc2)cc1	-8	-4	-18	-13
CC1=NCCc2c1[nH]c1cc(O)ccc21	nt	19	-8	-9
C1CC2OC2CC1C1CO1 (centres undefined)	nt	-2	6	3
O=C1CN=C(c2ccc(F)cc2)c2oc3ccccc3c2N1	-13	3	6	-5
Cc1ccc2c(c1N)C(=O)c1ccccc1C2=O	nt	73*	-3	4
Cc1nn(Cc2ccccc2Cl)c(C)c1C(=O)OCC(=O)NC1CCCC(C)C1C (centres undefined)	8	0	6	7
Cc1cnc(-n2c(=S)[nH]c3ccccc3c2=O)s1	nt	125*	-2	0	AHR act cf=137*;PXR counter=19*
CC(=NCc1ccc2c(c1)OCO2)c1c(O)n(C)c(=O)n(C)c1=O	-6	58*	5	7
CP(=O)(Nc1ccc(Cl)cc1)c1nc2c(s1)CCCC2 (centres undefined)	3	70*	4	-2
SMILES	PolyA inhibitor	AHR activator	procasp7 counter	proCasp3 act	others
Oc1c(Cl)c(Cl)c(Cl)c(Cl)c1Cl	-6	79*	-3	2
C/C(=N\NC(=O)c1ccccc1)c1c(O)n(Cc2ccccc2)c(=O)[nH]c1=O	5	8	-1	-3
COc1cc2c(cc1OC)-c1c3c(cc4c1[C@@H](C2)N(C)CC4)OCO3	-14	55*	8	19
O=[N+]([O-])c1ccc(N2CCNCC2)cc1NCc1ccco1	-7	71*	-24	-14
Fc1cccc(F)c1-c1nc(-c2ccc(Cl)cc2)no1	26	73*	6	-1
COC(=O)C1=C(c2cccc(Cl)c2)C[C@@H]2CC[C@H]1N2C(=O)N1CCCC1	nt	1	-8	1
Cc1cc(N=Nc2ccccc2C)ccc1N	-10	80*	4	-9	AHR act cf=130*;PXR counter=12*
COc1ccc(Cn2c(N)c(C(=O)NCc3ccco3)c3nc4ccccc4nc32)cc1	14	3	-18	0
COC(=O)C1=C(c2c(C)noc2C)C[C@@H]2CC[C@H]1N2C(=O)NCc1ccco1	nt	1	-3	-6
Brc1ccc2[nH]cc(/C=N/N3CCCCC3)c2c1	12	83*	-7	-4	AHR act cf=33;PXR counter=22*
CCC(=NCCCn1ccnc1)c1c(O)n(Cc2ccccc2)c(=O)[nH]c1=O	7	48*	-4	3
CCCCc1nc2ccccc2c(=O)n1-c1ccccc1O	1	73*	11	6
C[C@]12CCC3C(C(=O)C[C@H]4C[C@@H](O)CC[C@]34C)C1CCC2=O (some centres undefined)	nt	-3	1	4
Cc1nn(Cc2ccccc2Cl)c(C)c1C(=O)OCC(=O)N1CC(C)OC(C)C1 (centres undefined)	1	52*	3	9
CN1CCN(c2ccc([N+](=O)[O-])c(NCC3CCCO3)c2)CC1 (centres undefined)	-13	12	-10	-4
C(=N\NC1=NCCCCC1)/c1c[nH]c2ccccc12	-11	31	1	0
COc1ccc2c3c([nH]c2c1)C(C)=NCC3	-5	50*	-13	-5
COC(=O)C1=C(c2ccc(F)cc2OCc2ccccc2)C[C@@H]2CC[C@H]1N2C(=O)N1CCCC1	nt	0	6	-1
COCCOC(=O)c1c(N)n(Cc2ccccc2)c2nc3ccccc3nc12	-8	13	-6	-3
COC(=O)C1=C(c2cccc(Cl)c2)C[C@@H]2CC[C@H]1N2C(=O)NCC1CC1	nt	1	-8	-9
N[C@@H](Cc1c[nH]c2ccccc12)c1nnc(SCc2ccccc2)o1	-4	74*	-21	3
CCC(c1ccc(C)cc1)N1C(=O)C2C3CCC(O3)C2C1=O (centres undefined)	nt	0	9	11
CN1CCN(c2ccc([N+](=O)[O-])c(NCc3ccco3)c2)CC1	-2	63*	-11	-8
CCOC(=O)c1c(N)n(Cc2ccco2)c2nc3ccccc3nc12	nt	75*	-6	-4
O=C(c1ccc2c(c1)OCO2)C1CCCN(Cc2c(F)cccc2Cl)C1 (centres undefined)	8	48*	-3	6
Cc1nc2ccc(Cl)cc2c(=O)n1-c1ccc([N+](=O)[O-])cc1	-18	140*	6	7	AHR act cf=4;PXR counter=11*
C/C(=N\Nc1cccc2ccccc12)c1c(O)n(Cc2ccccc2)c(=O)[nH]c1=O	10	51*	-27	-29

Source: PubChem BioAssay (several laboratories)
